Among the data in ChEMBL document CHEMBL1275344, “Synthesis and antimalarial assessment of a new series of orally active amino-functionalized spiro 1,2,4-trioxanes” (J Med Chem, 2010) are Activity and logP values, retold here.

The source made the active and inactive calls. The rule behind the calls is not given here.

Data set [1] concerns Plasmodium yoelii nigeriensis. Briefly: Antimalarial activity against multidrug-resistant Plasmodium yoelii nigeriensis infected in Swiss mice (Mus musculus) assessed as curated mice (Mus musculus) at 48 mg/kg, peroral for 4 days. Further details: dose 48 mg/kg. The class given is functional, organism-based. The gist of the method:
(§1)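 Swiss mice of either sex (20 ± 2 g) inoculated intraperitoneally with 1 × 10⁶ MDR P. yoelii nigeriensis parasites on day 0. Five mice per dose group, dosed orally in groundnut oil (0.1 mL), in two divided doses daily from day 0 to 3. Thin blood smears read on day 4, then twice weekly to day 28. Mice without patent infection by day 28 counted as cured. β-Arteether was the positive control.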

Data set [2] relates to Plasmodium yoelii nigeriensis. The data set is described as follows: Antimalarial activity against multidrug-resistant Plasmodium yoelii nigeriensis infected in Swiss mice (Mus musculus) assessed as curated mice (Mus musculus) at 96 mg/kg, peroral for 4 days. The format is functional, organism-based. Also noted: dose 96 mg/kg. The gist of the method:
as §1

The subject of data set [3] is Plasmodium yoelii nigeriensis. Briefly: Antimalarial activity against multidrug-resistant Plasmodium yoelii nigeriensis infected in Swiss mice (Mus musculus) assessed as curated mice (Mus musculus) at 24 mg/kg, peroral for 4 days. The class given is functional, organism-based. Further details: dose 24 mg/kg. In a few lines: as §1
In data set [4] the test system is Plasmodium yoelii nigeriensis. The data set is described as follows: Antimalarial activity against multidrug-resistant Plasmodium yoelii nigeriensis infected in Swiss mice (Mus musculus) assessed as curated mice (Mus musculus) at 12 mg/kg, peroral for 4 days. The format is functional, organism-based. Further details: dose 12 mg/kg. The gist of the method:
as §1

Data set [5] relates to Plasmodium yoelii nigeriensis. Briefly: Antimalarial activity against multidrug-resistant Plasmodium yoelii nigeriensis infected in Swiss mice (Mus musculus) assessed as suppression of parasitaemia at 24 mg/kg, peroral for 4 days relative to control. The format is functional. The settings on record: route oral. The gist of the method:
(§2)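 Swiss mice of either sex (20 ± 2 g) infected intraperitoneally with 1 × 10⁶ MDR P. yoelii nigeriensis parasites on day 0. Five mice per dose group, given oral doses in groundnut oil, twice daily on days 0–3. Parasitaemia read from day-4 thin blood smears. Suppression = [(C − T)/C] × 100, with C and T the control and treated parasitaemia. 100% means no parasites seen in 50 oil-immersion fields.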

The subject of data set [6] is Plasmodium yoelii nigeriensis. Briefly: Antimalarial activity against multidrug-resistant Plasmodium yoelii nigeriensis infected in Swiss mice (Mus musculus) assessed as suppression of parasitaemia at 96 mg/kg, perorally for 4 days relative to control. The settings on record: route oral. The class given is functional. The gist of the method:
as §2

Data set [7] concerns Plasmodium yoelii nigeriensis. Briefly: Antimalarial activity against multidrug-resistant Plasmodium yoelii nigeriensis infected in Swiss mice (Mus musculus) assessed as suppression of parasitaemia at 48 mg/kg, peroral for 4 days relative to control. The class given is functional. The settings on record: route oral. In a few lines: as §2
Data set [8] in a line: Lipophilicity, log P of the compound. The format is physicochemical. The settings on record: octanol/water.
Data set [9] relates to Plasmodium yoelii nigeriensis. The data set is described as follows: Antimalarial activity against multidrug-resistant Plasmodium yoelii nigeriensis infected in Swiss mice (Mus musculus) assessed as suppression of parasitaemia at 12 mg/kg, peroral for 4 days relative to control. The class given is functional. The settings on record: route oral. The gist of the method: as §2

As to `C=C(c1ccc2ccccc2c1)C1CCC2(CC1)COC(Nc1ccc(C(F)(F)F)cc1)OO2` (single isomer, unassigned; more polar) [listing 1 of 2 here], the outcome in data set [1], in data set [2] and in data set [3] was Active.

Consider `C=C(c1ccc2ccccc2c1)C1CCC2(CC1)COC(Nc1ccc(C(F)(F)F)cc1)OO2` (single isomer, unassigned; less polar) [listing 1 of 2 here], for which the outcome in data set [1], in data set [2] and in data set [3] was Active. The result in data set [4] was inactive.

`C=C(c1ccc2ccccc2c1)C1CCC2(CC1)COC(Nc1ccc(Cl)cc1)OO2` (configuration not stated): the result in data set [1] and in data set [2] was Active. The Activity in data set [5] was found to be 100%; in data set [6], 100%; in data set [7] it was 100%; in data set [9], 60%. Besides, the result in data set [4] and in data set [3] was inactive. In data set [8], this molecule came in with a logP of 6.15.

As for `C=C(c1ccc2ccccc2c1)C1CCC2(CC1)COC(Nc1ccc(C(F)(F)F)cc1)OO2` (single isomer, unassigned; less polar) [listing 2 of 2 here], the Activity in data set [5] amounted to 100%; in data set [6] it was 100%; in data set [7], 100%; in [9] (12 mg/kg), 6.25%. In data set [8], this molecule came in with a log partition coefficient (logP) of 6.51.

For the molecule `C=C(c1ccc2ccccc2c1)C1CCC2(CC1)COC(Nc1ccc(C(F)(F)F)cc1)OO2` (single isomer, unassigned; more polar) [listing 2 of 2 here], in [9] (12 mg/kg), the Activity is given as 100%.

One may read the logP as the decadic logarithm of the partition coefficient of the neutral form, usually between octanol and water.
